This excerpt belongs to a sample that is enriched for hits.
T cruzi HTS – inhibitors of intracellular Trypanosoma cruzi, primary screen, cell-based, plate reader, single point, set 2; intracellular Trypanosoma cruzi in host cells; activity score (inhibition), % at 5.01 µM; 4.9% of 22,000 active; in the data active means activity score above about 55%; inconclusive means no clear call, values can overlap the other calls;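 further: parasites and compound incubated about four days before reading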
YB-1 expression – inhibitors of YB-1 gene expression, primary screen, cell-based, fluorescence | AID 434959, 2010 | U2OS, qRT-PCR YB-1 vs CDIP delta delta Cp, 16 h; hits give high values; zero = DMSO, each unit about twofold | 0.37% of 30,000 active | delta delta Cp (YB-1 minus CDIP) (test concentration not listed);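 active means delta delta Cp rounded down to an integer at or above 3, about 3 SD of DMSO wells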;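 further: higher means less YB-1 transcript or more CDIP transcript relative to DMSO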
INS-1E ATP HTS – protection of INS-1E cells from cytokine death, primary screen, ATP luminescence, single point | INS-1E cytokine-induced death, 48 h; normalised: neutral wells 0, positive control 100 | protection from cytokine-induced ATP loss, % at 10 µM | 0.1% of 20,000 active | AID 488910, 2010;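 active means mean replicate protection from cytokine-induced ATP loss at least 50% and at least 75% of replicates each reaching 50%; inconclusive means meets only one of the two criteria, mean or replicate share; inactive means fails both the mean and replicate share criteria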
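Material: INS-1E rat cells; Quantity: 8000 cells/well; Buffer or medium: phenol-red-free RPMI with 5% fetal bovine serum; Probe or stimulus: cytokine cocktail of IFN-γ, TNF-α and IL-1β; Compound dosing: single test concentration per compound, delivered by pin transfer; Incubation: 48 h co-treatment, 10 min post-lysis read; Signal: CellTiter-Glo luminescence.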
Large screens that a line does not name were inactive.

Cc1noc(C)c1S(=O)(=O)N(C)C[C@@H]1Oc2ccc(NS(=O)(=O)c3ccc(F)cc3)cc2C(=O)N([C@H](C)CO)C[C@@H]1C	none
O=C(N/N=C/c1cc(Cl)cc(Cl)c1O)c1ccccc1O	T cruzi HTS 73
C[C@H]1CN([C@@H](C)CO)C(=O)c2cc(NS(=O)(=O)c3cccs3)ccc2O[C@H]1CN(C)Cc1ccc(C(=O)Nc2ccccc2N)cc1	none
C[C@H]1CN([C@@H](C)CO)C(=O)Cc2cc(NS(=O)(=O)c3cccs3)ccc2O[C@@H]1CN(C)Cc1ccc(C(=O)Nc2ccccc2N)cc1	none
C[C@H](CO)N1C[C@H](C)[C@H](CN(C)Cc2ccc(Cl)c(Cl)c2)Oc2ccc(NC(=O)Nc3ccccc3)cc2CC1=O	T cruzi HTS 75
COc1ccc(NC(=O)Nc2ccc3c(c2)CC(=O)N([C@H](C)CO)C[C@H](C)[C@H](CN(C)Cc2ccc(Cl)c(Cl)c2)O3)cc1	none
O=C(Oc1ccc2ccccc2c1)C1c2ccccc2Oc2ccccc21	none (no result: T cruzi HTS, INS-1E ATP HTS)
C[C@H](CO)N1C[C@H](C)[C@H](CN(C)S(=O)(=O)c2cccs2)Oc2ccc(NC(=O)Nc3ccc(C(F)(F)F)cc3)cc2CC1=O	none (no result: YB-1 expression)
O=C(NO)c1cccc(C(=O)N/N=C/c2ccc(O)c(O)c2O)c1	T cruzi HTS 61
C[C@H]1CN([C@@H](C)CO)C(=O)c2cccc(NC(=O)c3cnccn3)c2O[C@@H]1CN(C)Cc1ccc(C(=O)Nc2ccccc2N)cc1	T cruzi HTS inconclusive
C[C@H](CO)N1C[C@H](C)[C@@H](CN(C)S(C)(=O)=O)Oc2ccc(NS(=O)(=O)c3cccs3)cc2C1=O	none
O=C(O)c1ccc(/C=N/NC(=O)c2ccc(C(=O)NO)cc2)cc1	none
COc1ccc(NC(=O)Nc2ccc3c(c2)C(=O)N([C@H](C)CO)C[C@H](C)[C@H](CN(C)Cc2ccc(C(=O)Nc4ccccc4N)cc2)O3)cc1	none
C[C@@H]1CN([C@@H](C)CO)C(=O)c2cccc(NC(=O)Nc3ccc(C(F)(F)F)cc3)c2O[C@@H]1CN(C)S(=O)(=O)c1ccc(Cl)cc1	T cruzi HTS 70
O=C(NO)c1ccc(C(=O)N/N=C/c2cccc(O)c2)cc1	none
C[C@@H]1CCCCO[C@@H](CN(C)Cc2ccc(Cl)c(Cl)c2)[C@@H](C)CN([C@H](C)CO)C(=O)c2cc(NC(=O)Nc3ccccc3)ccc2O1	T cruzi HTS 78
C[C@@H]1CCCCO[C@@H](CN(C)Cc2ccccc2)[C@@H](C)CN([C@H](C)CO)C(=O)c2cc(NC(=O)Nc3ccccc3)ccc2O1	none
C[C@H]1CN([C@@H](C)CO)C(=O)Cc2cc(N(C)C)ccc2O[C@H]1CN(C)Cc1ccc(Oc2ccccc2)cc1	T cruzi HTS 76
C[C@H]1CN([C@@H](C)CO)C(=O)c2cccc(NC(=O)C3CC3)c2O[C@@H]1CN(C)C(=O)Nc1cccc2ccccc12	none
Cc1ccc(S(=O)(=O)Nc2ccc3c(c2)CC(=O)N([C@H](C)CO)C[C@@H](C)[C@H](CN(C)S(=O)(=O)c2ccc(F)cc2)O3)cc1	none
C[C@@H]1CN([C@H](C)CO)C(=O)c2cccc(NS(=O)(=O)c3ccccc3)c2O[C@@H]1CN(C)CC1CCCCC1	none
C[C@H]1CN([C@@H](C)CO)C(=O)c2cc(NC(=O)Nc3ccc(C(F)(F)F)cc3)ccc2O[C@@H]1CN(C)C	none
C[C@H](CO)N1C[C@H](C)[C@H](CN(C)Cc2ccc(Cl)c(Cl)c2)Oc2ccc(NC(=O)Nc3ccc4c(c3)OCO4)cc2CC1=O	T cruzi HTS 80
O=C1N(C2CCCCC2)C(=NC2CCCCC2)SC12CC2	none (no result: T cruzi HTS, INS-1E ATP HTS)
Cc1noc(C)c1NC(=O)N(C)C[C@H]1Oc2c(NS(=O)(=O)c3ccccc3)cccc2C(=O)N([C@@H](C)CO)C[C@@H]1C	none
C[C@@H]1CCCCO[C@H](CN(C)C(=O)CCCN(C)C)[C@@H](C)CN([C@H](C)CO)C(=O)c2cc(NC(=O)Nc3ccc(C(F)(F)F)cc3)ccc2O1	none
C/C(=C/CCC(CO)C1CCC2(C)C3CCC4C(C)(C)C(OC5OC(CO)C(O)C(O)C5O)CCC45CC35CCC12C)COC1OC(COC2OC(CO)C(O)C(O)C2O)C(O)C(O)C1O (centres undefined)	YB-1 expression 5.8 (no result: T cruzi HTS, INS-1E ATP HTS)
CC1=CCC2[C@](C)(CCC[C@]2(C)C(=O)O)[C@H]1CCc1ccoc1 (some centres undefined)	none (no result: T cruzi HTS, INS-1E ATP HTS)
COc1ccc([C@H]2C=C(C(=O)NCc3ccccc3)O[C@@H](OCc3ccc(CO)cc3)C2)cc1	YB-1 expression 3.3 (no result: T cruzi HTS, INS-1E ATP HTS)
C[C@@H]1CCCCO[C@@H](CN(C)C(=O)c2ccccc2)[C@@H](C)CN([C@H](C)CO)C(=O)c2cc(NC(=O)Nc3ccccc3)ccc2O1	none
C[C@H](CO)N1C[C@H](C)[C@@H](CN(C)S(=O)(=O)c2ccccc2)Oc2c(NC(=O)Nc3ccccc3)cccc2C1=O	T cruzi HTS 61
C[C@H]1CN([C@@H](C)CO)C(=O)c2cc(NS(=O)(=O)c3ccccc3)ccc2O[C@H]1CN(C)Cc1ccc(Cl)c(Cl)c1	T cruzi HTS 52 (no result: INS-1E ATP HTS)
C[C@@H]1CN([C@H](C)CO)C(=O)c2cc(NS(=O)(=O)c3ccc(Cl)cc3)ccc2O[C@@H]1CN(C)Cc1ccc(Cl)c(Cl)c1	T cruzi HTS 85
O=C(Nc1ccccc1)OC1CCCC1	none (no result: T cruzi HTS, INS-1E ATP HTS)
C[C@@H]1CCCCO[C@@H](CN(C)C(=O)Nc2ccc(F)cc2)[C@@H](C)CN([C@H](C)CO)C(=O)c2cc(NC(=O)Nc3ccc(C(F)(F)F)cc3)ccc2O1	T cruzi HTS 64
C[C@H](CO)N1C[C@H](C)[C@H](CN(C)CC2CCCCC2)Oc2ccc(NC(=O)Nc3ccc4c(c3)OCO4)cc2CC1=O	none
N#Cc1cccc(CSc2nnc(SCc3cccc(C#N)c3)s2)c1	none (no result: T cruzi HTS, INS-1E ATP HTS)
Cc1ccc(S(=O)(=O)N(C)C[C@H]2Oc3c(NC(=O)Nc4ccc(C(F)(F)F)cc4)cccc3C(=O)N([C@H](C)CO)C[C@@H]2C)cc1	none
Cc1noc(C)c1NC(=O)N(C)C[C@@H]1Oc2ccc(NS(=O)(=O)c3c(C)noc3C)cc2C(=O)N([C@@H](C)CO)C[C@H]1C	none
C[C@H]1CN([C@@H](C)CO)C(=O)c2cccc(NC(=O)c3cnccn3)c2O[C@H]1CN(C)Cc1ccc(C(=O)Nc2ccccc2N)cc1	T cruzi HTS 67
C[C@@H]1CCCCO[C@@H](CN(C)C(=O)c2ccccc2)[C@@H](C)CN([C@H](C)CO)C(=O)c2cc(NC(=O)Nc3ccc(C(F)(F)F)cc3)ccc2O1	T cruzi HTS 68
COc1ccc(NC(=O)Nc2ccc3c(c2)CC(=O)N([C@H](C)CO)C[C@@H](C)[C@@H](CN(C)Cc2ccc(C(=O)Nc4ccccc4N)cc2)O3)cc1	T cruzi HTS 66
Cc1ccc(S(=O)(=O)N(C)C[C@@H]2Oc3ccc(NC(=O)Nc4c(C)noc4C)cc3CC(=O)N([C@@H](C)CO)C[C@@H]2C)cc1	none
C[C@H]1CN([C@@H](C)CO)C(=O)Cc2cc(NC(=O)Cc3ccccc3)ccc2O[C@H]1CN(C)Cc1ccc(Cl)c(Cl)c1	T cruzi HTS 57

Screens from PubChem BioAssay.
